# HSV replic up: HSV replication enhancement | HSV replication augmentation in cells, fold increase | maximum fold increase | actives 0.005% (n = 220,000) | AID 1956; in the data active means maximum fold increase above about 1.5; tested in PC3 cells
# STAT1 blocker: reduces IFN-gamma driven STAT1 reporter signal | AID 920 | actives 0.35% (n = 200,000) | NIH 3T3 STAT1-luciferase reporter, luminescence | inhibition, % at 5.5 µM;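 active means inhibition above a set limit, the mean inhibition across all tested compounds plus 3 SD, cut at about 34% in these data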;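 further: 0% = IFN-gamma with DMSO and 100% = IFN-gamma with 300 µM nifuroxazide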
# STAT3 activator: STAT3 signaling activation. activation (% of control), % at 5.6 µM. actives 0.91% (n = 190,000). AID 871. U3A cells, IL-6 STAT3-luciferase reporter, luminescence; 100% = signal with IL-6 EC80 alone;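 active means activation above the screen-wide mean of compound activation plus 3 SD, cut at about 130% in these data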;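 further: 0% = background luminescence of wells with medium and substrate only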
#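 Test system: Human STAT1-deficient U3A cells with stable STAT3-luciferase reporter | Also added: Interleukin-6, 33 ng/mL | Timing: Compound pre-incubation 1 h before IL-6, then 6 h stimulation at 37 °C | Technique: Luciferase reporter luminescence | Read-out: Percent of IL-6-only median luminescence | Benchmarks: IL-6-only wells as 100% reference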
# Cl transport mod: modulators of human KCC2 chloride dependent transport. actives 2.2% (n = 190,000). AID 1456. B-score of Tl+ flux slope (higher = more flux/activation; lower = inhibition) at 10 µM. Q9H2X9. KCC2 cells, thallium flux FluoZin-2 fluorescence;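 active means thallium flux slope and its plate-corrected score both differing from the plate sample mean at a set confidence after two filtering rounds, in either direction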;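 further: slope of fluorescence scaled to starting intensity during 10 to 20 s after thallium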
# STAT3 inh-1: reduces IL-6 driven STAT3 reporter signal; inhibition, % at 5.5 µM; AID 862; actives 0.89% (n = 190,000); U3A cells, IL-6 STAT3-luciferase reporter, luminescence; host cell line lacks STAT1;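 active means inhibition above the mean inhibition across all screened compounds plus 3 SD, cut at about 44% in these data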;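 further: 0% = DMSO only wells and 100% = 100 µM nifuroxazide control wells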
# STAT1 activator: STAT1 signaling activation; NIH 3T3 STAT1-luciferase reporter, IFN-gamma, luminescence; 100% = IFN-gamma alone, no compound; activation (% of control), % at 5.5 µM; actives 2.6% (n = 200,000);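 active means activation above the screen-wide mean activation plus 3 SD, cut at about 130% in these data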;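 further: raw ratio to IFN-gamma control signal so 100% means no change and 0% no light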
# STAT3 inh-2: STAT3 inhibition, confirmation assay. actives 45% (n = 1,200). inhibition, % at 5.7 µM. U3A cells, IL-6 STAT3 luciferase reporter, luminescence; cell line lacks STAT1. shares compounds with STAT3 inh-1;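 active means inhibition above the hit cutoff computed for the primary STAT3 screen, cut at about 44% in these data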;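 further: 0% = IL-6 plus DMSO and 100% = IL-6 plus nifuroxazide control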
# NFkB inh STAT3ct: NF-kappaB inhibition in STAT3 inhibitor counter-screen; shares compounds with STAT3 inh-1; HEK293T NF-kB luciferase reporter, TNF-alpha induced; inhibition, % at 5.7 µM; actives 36% (n = 1,200); AID 1308;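 active means inhibition above the mean of solvent-only control wells plus 3 SD, cutoff set per campaign, cut at about 13% in these data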;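 further: 0% = TNF-alpha with DMSO and 100% = TNF-alpha with MG high control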
# STAT1 inh STAT3c: counter-screen for STAT3 inhibitors: STAT1 inhibition; shares compounds with STAT3 inh-1; NIH 3T3 STAT1-luciferase reporter, IFN-gamma induced, luminescence; inhibition, % at 5.7 µM; actives 27% (n = 1,200); AID 1317;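 active means inhibition above the mean plus 3 SD of solvent-only control wells, limit set per screening run, cut at about 16% in these data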;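 further: 0% = DMSO with IFN-gamma and 100% = nifuroxazide control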
# Starred values were filed as active, the others as inactive; i = inactive; ? = inconclusive; / = not tested or not shown. Sampled rows, rich in hits. Any-hit rate of the full collection: about 5.5%.
SMILES,HSV replic up,STAT1 blocker,STAT3 activator,Cl transport mod,STAT3 inh-1,STAT1 activator,STAT3 inh-2,NFkB inh STAT3ct,STAT1 inh STAT3c
COc1ccc(/C=c2\s/c(=C/C(=O)c3ccc(C)cc3)[nH]c2=O)cc1OC,?,-1,107,0.62,-5,100,/,/,/
Oc1cccc(-c2nc3ccccc3s2)c1,/,-3,42,0.28,74*,103,37,13*,-12
CCOc1cc(C(=S)N2CCOCC2)ccc1OS(=O)(=O)c1ccc(NC(C)=O)cc1,i,15,56,/,58*,86,45*,13,13
NNC(=O)[C@@H]1C[C@@H]1c1ccccc1,i,11,100,1.3,4,90,/,/,/
O=C(C[n+]1ccccc1)N/N=C/c1ccc(F)cc1,i,-10,104,-0.23,-3,108,/,/,/
COc1ccc(C(=O)Nc2nnc(-c3ccco3)s2)cc1,i,35*,31,-0.37,82*,83,55*,19*,-36
O=C(CCc1nc2ccccc2[nH]1)NCc1ccc2c(c1)OCO2,i,3,100,-0.4,0,98,/,/,/
CC(C)n1c(NCCc2ccccc2)nc2c1c(=O)n(C)c(=O)n2C,i,31,65,0.17,45*,76,38,8,32*
Cc1ccc(S(=O)(=O)/N=C(\N)Nc2nc(C)c3cc(C)c(C)cc3n2)cc1,i,0,66,/,44*,99,30,-7,-16
O=C1C(C=Nc2ccccc2O)=C(O)c2ccccc21,i,2,59,/,49*,98,-57,-30,-11
CCC(C)Oc1nc2c(c(=O)n(C)c(=O)n2C)n1C (stereo unspecified),i,/,/,0.84,/,/,/,/,/
O=C(c1cc([N+](=O)[O-])ccc1Cl)N1CCN(c2ccc([N+](=O)[O-])cc2)CC1,i,-3,94,-0.3,5,103,/,/,/
CC(C)(C)c1cc(-c2ccccc2)no1,i,/,/,1.4,/,/,/,/,/
COc1ccc(NC(=S)NNC(=O)c2cccs2)cc1,i,-17,103,/,-3,115,/,/,/
CSc1ncccc1C(=O)N1CCCC(CCC(=O)NCc2ccc(F)c(F)c2)C1 (stereo unspecified),i,2,111,0.39,-6,96,/,/,/
Cc1ccc(C)c(S(=O)(=O)N2CCN(CC(=O)Nc3ccc4c(c3)CCC4)CC2)c1,i,4,93,-0.16,15,97,/,/,/
Cn1c(=O)oc2cc(S(=O)(=O)N3CCCC(C(=O)NC4CCCc5ccccc54)C3)ccc21 (stereo unspecified),i,12,37,/,81*,89,75*,34*,-6
CC(=O)c1cn(CC(=O)Nc2ccc(C)cc2C)c2ccccc12,i,26,51,0.43,62*,73,61*,12,22*
O=C(O)CCc1ccc(-c2cccs2)n1CCc1ccccc1,i,-1,101,-0.21,3,99,/,/,/
Cc1nn(-c2ccccc2Cl)c(Cl)c1/C=N/Nc1cccc(C(=O)O)c1,i,21,57,-3.6,51*,81,-7,61*,46*
COc1cccc(-c2nc3ccccc3s2)c1O,i,-27,65,/,44*,123,-4,-11,-43
O=C(c1cn(-c2ccccc2)nc1-c1ccc(Br)cc1)N1CCOCC1,/,3,100,0.0093,5,98,/,/,/
COc1ccccc1C(=O)NCc1ccc(-c2nc3ccccc3s2)cc1,i,9,56,0.48,51*,91,-17,9,-81
Nc1[nH]n(-c2ccccc2)c(=O)c1N=Nc1ccc2c(c1)OCCO2,i,-22,65,0.39,45*,120,10,-15,-94

# Source: PubChem BioAssay
